{"source": "the M2OR odorant receptor database", "data": [{"biological_target": "T1, OR1A1 (Homo sapiens) (UniProt Q9P1Q5)", "T1 sequence (whole entry)": "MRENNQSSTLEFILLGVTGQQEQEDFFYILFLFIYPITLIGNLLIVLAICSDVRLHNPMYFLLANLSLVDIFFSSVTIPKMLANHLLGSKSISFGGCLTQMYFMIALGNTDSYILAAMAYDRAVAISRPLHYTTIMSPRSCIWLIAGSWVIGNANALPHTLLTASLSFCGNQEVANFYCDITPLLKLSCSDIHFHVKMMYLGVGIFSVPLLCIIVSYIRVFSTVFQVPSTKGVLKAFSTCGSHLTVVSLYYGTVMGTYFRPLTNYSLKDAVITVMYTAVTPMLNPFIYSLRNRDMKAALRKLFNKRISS", "conditions": "stereoisomer not certain", "outline": "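Each entry records the cell line, G-protein, co-transfected protein and tags used. Methods varied with the source, often transient luciferase assays in mammalian cell lines. A receptor–molecule pair is called responsive (active) if the original authors judged its signal statistically different from baseline and non-responsive (inactive) otherwise.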", "values": [{"smiles": "CCOC(C)=O", "odorant receptor agonist call": "inactive"}, {"smiles": "CCCSSCCC", "odorant receptor agonist call": "inactive"}, {"smiles": "CCCCCO", "odorant receptor agonist call": "inactive"}, {"smiles": "CCCCCC1=C(C)CCC1=O", "odorant receptor agonist call": "active"}, {"smiles": "CCC(C)C=O", "note": "(stereo unspecified)", "odorant receptor agonist call": "inactive"}, {"smiles": "CCCCC(C)CCC(=O)O", "note": "(stereo unspecified)", "odorant receptor agonist call": "inactive"}, {"smiles": "CCCSSSCCC", "odorant receptor agonist call": "inactive"}, {"smiles": "CC1=CCC2CC1C2(C)C", "note": "(stereo unspecified)", "odorant receptor agonist call": "inactive"}, {"smiles": "CCCCCCCC(=O)[O-].[H+]", "odorant receptor agonist call": "inactive"}, {"smiles": "C=C(C)C1CCC(C)C(=O)C1", "note": "(stereo unspecified)", "odorant receptor agonist call": "active"}, {"smiles": "CCC=CCCC=CC=O", "odorant receptor agonist call": "inactive"}, {"smiles": "C=C(C)c1ccc(C)cc1", "odorant receptor agonist call": "inactive"}, {"smiles": "c1ccccc1", "odorant receptor agonist call": "inactive"}, {"smiles": "CCCCCC(=O)CC(C)=O", "odorant receptor agonist call": "active"}, {"smiles": "CCCCCCCC(C)=O", "odorant receptor agonist call": "active"}, {"smiles": "CCCCC(=O)OCC", "odorant receptor agonist call": "inactive"}, {"smiles": "CCCCCCCCCS", "odorant receptor agonist call": "active"}, {"smiles": "CCCCC=CC=CC=O", "odorant receptor agonist call": "inactive"}, {"smiles": "CC(=O)C(C)O", "note": "(stereo unspecified)", "odorant receptor agonist call": "inactive"}, {"smiles": "CCC(C)c1nccnc1OC", "note": "(stereo unspecified)", "odorant receptor agonist call": "inactive"}, {"smiles": "CC(=O)OCCC(C)C", "odorant receptor agonist call": "inactive"}, {"smiles": "CSCCC=O", "odorant receptor agonist call": "inactive"}, {"smiles": "CCOC(=O)CCSC", "odorant receptor agonist call": "inactive"}, {"smiles": "CC(=O)C1=NCCS1", "odorant receptor agonist call": "inactive"}, {"smiles": "CCCCCCCCCC(=O)OCC", "odorant receptor agonist call": "inactive"}, {"smiles": "CCCCCCCCCCO", "odorant receptor agonist call": "active"}, {"smiles": "CCCCC(=O)C(C)=O", "odorant receptor agonist call": "inactive"}, {"smiles": "CC(C)=CCCC(C)=CC#N", "odorant receptor agonist call": "inactive"}, {"smiles": "CCOC(=O)c1ccccc1", "odorant receptor agonist call": "inactive"}, {"smiles": "CC=Cc1ccc(OC)cc1", "odorant receptor agonist call": "active"}, {"smiles": "CCCCCC=CC=O", "odorant receptor agonist call": "inactive"}, {"smiles": "CCC(=O)O", "odorant receptor agonist call": "inactive"}, {"smiles": "CCCCC=CC=O", "odorant receptor agonist call": "inactive"}, {"smiles": "CCCc1ccc(O)c(OC)c1", "odorant receptor agonist call": "inactive"}, {"smiles": "CCC=CCCC=CCO", "odorant receptor agonist call": "inactive"}, {"smiles": "COc1ccccc1", "odorant receptor agonist call": "inactive"}]}]}
